ChEMBL document CHEMBL2417469, “Synthesis of novel analogs of 2-pyrazoline obtained from [(7-chloroquinolin-4-yl)amino]chalcones and hydrazine as potential antitumor and antimalarial agents” (Eur J Med Chem, 2013)

How the values were obtained:
Assay type in all cases: functional
U-251 = experiment: Cytotoxicity against human U251 cells after 48 hrs by SRB assay; details: U-251, 48 h; for CC50: read-out: LC50 (the source's name)
How it was run: (§1)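 NCI 60-cell screen. Cells grew 24 h (37 °C, 5% CO2) before compound was added. Compounds were in DMSO and diluted in medium with gentamicin, then tested at five levels (100, 10, 1.0, 0.1, 0.01 µM) with 48 h continuous exposure. Adherent cells were fixed with TCA (10% final) and stained with 0.4% SRB, absorbance read at 515 nm. A time-zero plate was included. LC50 is the concentration giving 50% loss of protein relative to time zero.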

UACC-62 = experiment: Cytotoxicity against human UACC62 cells after 48 hrs by SRB assay; details: UACC-62, 48 h; for CC50: read-out: LC50 (the source's name); how it was run: as §1
CCRF-CEM = experiment: Cytotoxicity against human CCRF-CEM cells after 48 hrs by SRB assay
How it was run: (§2)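 NCI 60-cell-line screen. Cells preincubated 24 h at 37 °C, 5% CO2; time-zero plates TCA-fixed. Compounds dissolved in DMSO and tested at five concentrations (100, 10, 1.0, 0.1, 0.01 µM) for 48 h continuous exposure. Adherent cells fixed with cold TCA (10% final), then SRB stained; absorbance at 515 nm. GI50, TGI and LC50 calculated from growth relative to time-zero and untreated controls.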

CAKI-1 = experiment: Cytotoxicity against human Caki1 cells after 48 hrs by SRB assay; details: CAKI-1, 48 h; how it was run: as §2
SNB-75 = experiment: Cytotoxicity against human SNB75 cells after 48 hrs by SRB assay; details: SNB-75, 48 h; how it was run: as §1
BT-549 = experiment: Cytotoxicity against human BT549 cells after 48 hrs by SRB assay; details: BT-549, 48 h; how it was run: as §2
SF-295 = experiment: Cytotoxicity against human SF295 cells after 48 hrs by SRB assay; details: SF-295, 48 h; how it was run: as §2
Malme-3M = experiment: Cytotoxicity against human MALME-3M cells after 48 hrs by SRB assay; how it was run: as §2
TK-10 = experiment: Cytotoxicity against human TK10 cells after 48 hrs by SRB assay; details: TK-10, 48 h; how it was run: as §1
M14 = experiment: Cytotoxicity against human M14 cells after 48 hrs by SRB assay; details: M14, 48 h; for CC50: read-out: LC50 (the source's name); how it was run: as §2
SW-620 = experiment: Cytotoxicity against human SW620 cells after 48 hrs by SRB assay; details: SW-620, 48 h; how it was run: as §1
DU-145 = experiment: Cytotoxicity against human DU145 cells after 48 hrs by SRB assay; details: DU-145, 48 h; how it was run: as §2
HCT-15 = experiment: Cytotoxicity against human HCT15 cells after 48 hrs by SRB assay; details: HCT-15, 48 h; how it was run: as §2
NCI/ADR-RES = experiment: Cytotoxicity against human NCI/ADR-RES cells after 48 hrs by SRB assay; details: for CC50: read-out: LC50 (the source's name); how it was run: as §2
MDA-MB-231 = experiment: Cytotoxicity against human MDA-MB-231 cells after 48 hrs by SRB assay; details: MDA-MB-231, 48 h; how it was run: as §2
SR = experiment: Cytotoxicity against human SR cells after 48 hrs by SRB assay; how it was run: as §1
786-0 = experiment: Cytotoxicity against human 786-0 cells after 48 hrs by SRB assay; details: 786-0, 48 h; how it was run: as §2
PC-3 = experiment: Cytotoxicity against human PC3 cells after 48 hrs by SRB assay; details: PC-3, 48 h; how it was run: as §2
NCI-H522 = experiment: Cytotoxicity against human NCI-H522 cells after 48 hrs by SRB assay; details: NCI-H522, 48 h; for CC50: read-out: LC50 (the source's name); how it was run: as §2
A549 = experiment: Cytotoxicity against human A549/ATCC cells after 48 hrs by SRB assay; details: A549, 48 h; for CC50: read-out: LC50 (the source's name); how it was run: as §2
RXF 393 = experiment: Cytotoxicity against human RXF393 cells after 48 hrs by SRB assay; details: RXF 393, 48 h; how it was run: as §2
UACC-257 = experiment: Cytotoxicity against human UACC257 cells after 48 hrs by SRB assay; details: UACC-257, 48 h; how it was run: as §1
LOX IMVI = experiment: Cytotoxicity against human LOXIMVI cells after 48 hrs by SRB assay; how it was run: as §2
Hs-578T = experiment: Cytotoxicity against human Hs578T cells after 48 hrs by SRB assay; how it was run: as §2
OVCAR-4 = experiment: Cytotoxicity against human OVCAR4 cells after 48 hrs by SRB assay; details: OVCAR-4, 48 h; how it was run: as §2
SF-539 = experiment: Cytotoxicity against human SF539 cells after 48 hrs by SRB assay; details: SF-539, 48 h; for CC50: read-out: LC50 (the source's name); how it was run: as §2
NCI-H23 = experiment: Cytotoxicity against human NCI-H23 cells after 48 hrs by SRB assay; details: NCI-H23, 48 h; for CC50: read-out: LC50 (the source's name); how it was run: as §2
HT-29 = experiment: Cytotoxicity against human HT-29 cells after 48 hrs by SRB assay; details: HT-29, 48 h; how it was run: as §2
A498 = experiment: Cytotoxicity against human A498 cells after 48 hrs by SRB assay; details: A498, 48 h; for CC50: read-out: LC50 (the source's name); how it was run: as §2
UO-31 = experiment: Cytotoxicity against human UO31 cells after 48 hrs by SRB assay; details: UO-31, 48 h; how it was run: as §1
MDA-MB-468 = experiment: Cytotoxicity against human MDA-MB-468 cells after 48 hrs by SRB assay; details: MDA-MB-468, 48 h; how it was run: as §2
KM12 = experiment: Cytotoxicity against human KM12 cells after 48 hrs by SRB assay; details: KM12, 48 h; how it was run: as §2
SK-OV-3 = experiment: Cytotoxicity against human SKOV3 cells after 48 hrs by SRB assay; details: SK-OV-3, 48 h; how it was run: as §2
COLO 205 = experiment: Cytotoxicity against human COLO205 cells after 48 hrs by SRB assay; details: COLO 205, 48 h; how it was run: as §2
HL-60(TB) = experiment: Cytotoxicity against human HL-60(TB) cells after 48 hrs by SRB assay; details: HL-60, 48 h; how it was run: as §2
MOLT-4 = experiment: Cytotoxicity against human MOLT4 cells after 48 hrs by SRB assay; details: MOLT-4, 48 h; how it was run: as §2
IGROV-1 = experiment: Cytotoxicity against human IGROV1 cells after 48 hrs by SRB assay; details: IGROV-1, 48 h; how it was run: as §2

COc1cccc2c1C(=O)c1c(O)c3c(c(O)c1C2=O)C[C@@](O)(C(=O)CO)C[C@@H]3O[C@H]1C[C@H](N)[C@H](O)[C@H](C)O1 [DOXORUBICIN]
GI50 (U-251): 0.04 µM
CC50 (U-251): 30.6 µM
GI50 (UACC-62): 0.12 µM
CC50 (UACC-62): 0.74 µM
GI50 (CCRF-CEM): 0.08 µM
GI50 (CAKI-1): 0.95 µM
GI50 (SNB-75): 0.07 µM
GI50 (BT-549): 0.23 µM
GI50 (SF-295): 0.1 µM
GI50 (Malme-3M): 0.12 µM
GI50 (TK-10): 0.18 µM
GI50 (M14): 0.18 µM
CC50 (M14): 4.05 µM
GI50 (SW-620): 0.09 µM
GI50 (DU-145): 0.11 µM
GI50 (HCT-15): 6.46 µM
GI50 (NCI/ADR-RES): 7.16 µM
CC50 (NCI/ADR-RES): 100 µM
GI50 (MDA-MB-231): 0.51 µM
GI50 (SR): 0.03 µM
GI50 (786-0): 0.13 µM
GI50 (PC-3): 0.32 µM
GI50 (NCI-H522): 0.03 µM
CC50 (NCI-H522): 2.8 µM
GI50 (A549): 0.06 µM
CC50 (A549): 100 µM
GI50 (RXF 393): 0.1 µM
GI50 (UACC-257): 0.14 µM
GI50 (LOX IMVI): 0.07 µM
GI50 (Hs-578T): 0.33 µM
GI50 (OVCAR-4): 0.37 µM
GI50 (SF-539): 0.12 µM
CC50 (SF-539): 27.2 µM
GI50 (NCI-H23): 0.15 µM
CC50 (NCI-H23): 13.2 µM
GI50 (HT-29): 0.12 µM
GI50 (A498): 0.1 µM
CC50 (A498): 1.9 µM
GI50 (UO-31): 0.49 µM
GI50 (MDA-MB-468): 0.05 µM
GI50 (KM12): 0.27 µM
GI50 (SK-OV-3): 0.22 µM
GI50 (COLO 205): 0.18 µM
GI50 (HL-60(TB)): 0.12 µM
GI50 (MOLT-4): 0.03 µM
GI50 (IGROV-1): 0.17 µM

CC(=O)N1N=C(c2ccc(Nc3ccnc4cc(Cl)ccc34)cc2)CC1c1ccc(Cl)cc1 (stereo unspecified)
GI50 (U-251): > 100 µM
CC50 (U-251): > 100 µM
GI50 (UACC-62): 2.95 µM
CC50 (UACC-62): > 100 µM
GI50 (CAKI-1): > 100 µM
LC50 (CAKI-1): > 100 µM
LC50 (50% net cell kill) (SNB-75): > 100 µM
GI50 (BT-549): 5.4 µM
LC50 (50% net cell kill vs time zero) (BT-549): > 100 µM
GI50 (SF-295): 3.58 µM
LC50 (SF-295): > 100 µM
LC50 (Malme-3M): > 100 µM
GI50 (TK-10): > 100 µM
LC50 (concentration giving 50% cell loss vs time zero) (TK-10): > 100 µM
GI50 (M14): 5.24 µM
CC50 (M14): > 100 µM
GI50 (SW-620): 100 µM
LC50 (SW-620): > 100 µM
GI50 (DU-145): > 100 µM
LC50 (concentration killing 50% of cells) (DU-145): > 100 µM
GI50 (HCT-15): 3.33 µM
LC50 (concentration killing 50% of cells relative to time zero) (HCT-15): > 100 µM
GI50 (NCI/ADR-RES): 3.04 µM
CC50 (NCI/ADR-RES): > 100 µM
GI50 (MDA-MB-231): > 100 µM
LC50 (concentration killing 50% of cells present at time zero) (MDA-MB-231): > 100 µM
GI50 (SR): 0.61 µM
LC50 (SR): > 100 µM
GI50 (786-0): > 100 µM
LC50 (786-0): > 100 µM
GI50 (PC-3): 3.02 µM
LC50 (PC-3): > 100 µM
GI50 (NCI-H522): 5.05 µM
CC50 (NCI-H522): > 100 µM
GI50 (A549): 8.81 µM
CC50 (A549): > 100 µM
GI50 (RXF 393): 5.07 µM
LC50 (concentration killing 50% of cells) (RXF 393): > 100 µM
GI50 (UACC-257): > 100 µM
LC50 (UACC-257): > 100 µM
GI50 (LOX IMVI): 3.15 µM
LC50 (LOX IMVI): > 100 µM
GI50 (Hs-578T): > 100 µM
LC50 (50% net cell kill) (Hs-578T): > 100 µM
GI50 (OVCAR-4): 6.92 µM
LC50 (OVCAR-4): > 100 µM
GI50 (SF-539): > 100 µM
CC50 (SF-539): > 100 µM
GI50 (NCI-H23): > 100 µM
CC50 (NCI-H23): > 100 µM
GI50 (HT-29): 5.4 µM
LC50 (HT-29): > 100 µM
GI50 (A498): > 100 µM
CC50 (A498): > 100 µM
GI50 (UO-31): 3.87 µM
LC50 (UO-31): > 100 µM
GI50 (MDA-MB-468): 2.41 µM
LC50 (MDA-MB-468): > 100 µM
GI50 (KM12): 6.59 µM
LC50 (concentration killing 50% of cells) (KM12): > 100 µM
GI50 (SK-OV-3): > 100 µM
LC50 (concentration killing 50% of cells) (SK-OV-3): > 100 µM
GI50 (COLO 205): 5.93 µM
LC50 (COLO 205): > 100 µM
GI50 (HL-60(TB)): 3.56 µM
CC50 (HL-60(TB); read-out: LC50 (the source's name)): > 100 µM
GI50 (MOLT-4): 2.42 µM
LC50 (MOLT-4): > 100 µM
GI50 (IGROV-1): > 100 µM
LC50 (concentration killing 50% of cells relative to time zero) (IGROV-1): > 100 µM
